The subject of data set [1] is Moloney murine leukemia virus. The data set can be described thus: Inhibition of Moloney murine leukemia virus reverse transcriptase using [3H-methyl]-dTTP as substrate after 120 mins. More on the design: unit not given here. The method, boiled down:
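Enzyme source was Moloney MLV from infected NIH-3T3 cells, gradient-purified, used as whole virus. Mix: 40 mM Tris-HCl pH 7.8, 50 mM NaCl, 2 mM MnCl2, 1.6 mM DTT, 0.0125% Triton X-100, 0.64 mM each dATP/dCTP/dGTP, [methyl-3H]dTTP. Compounds were tested at 4–400 μg/mL (Me2SO up to 4%). Incubation was 37 °C, sampled at 120 min for acid-precipitable counts, mean of three runs. I50 read from %-of-Me2SO-control plot.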

Data set [2] is described as follows: Lipophilicity of the compound by reversed-phase HPLC analysis. As to conditions: ODS stationary phase, MeOH-H2O (2:1) mobile phase.
Data set [3] can be described thus: Lipophilicity of the compound by reversed-phase TLC analysis. The following applies: RP-TLC on silylated silica plates impregnated with Dow-Corning 704 fluid. The data set is classed as physicochemical. The method, boiled down: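 Silica gel F-254 plates were silanized with 5% (CH3)2SiCl2 in toluene, then impregnated with 5% Dow-Corning 704 fluid in ether. Spots were 1 μL of 3 mg/mL CH2Cl2 solution. Plates were developed in acetone–water 3:1 saturated with the fluid and visualized with 2% aqueous AgNO3. Rm = log(1/Rf − 1), averaged over five determinations.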

Molecules are shown by their SMILES.

`CN1C(=O)C23SSC1(c1ccccc1)C(=O)N2c1ccccc1C3(C)C` (stereo unspecified): the log(I50×10^5) in data set [1] is 0.978. Further, the “log k'” value in data set [2] is listed as -0.0527. Also, in data set [3], the Rm is reported as 0.3007.
For `CN1CC(=O)N2c3ccccc3C(C)(C)C2(S)C1=O` (stereo unspecified), in that order: 2.07, -1.067 and 0.0132.
Take `CCN1C(=O)C23SSC1(C)C(=O)N2c1ccccc1C3(C)C` (stereo unspecified): in data set [1], the log(I50×10^5) was 1.89. Besides, in data set [2], the “log k'” value is given as -0.34. For the same compound, the Rm in data set [3] was determined as 0.1636.
The matching figures for `CC(C)N1C(=O)C23SSC1(C)C(=O)N2c1ccccc1C3(C)C` (stereo unspecified): 1.93, -0.1291 and 0.2769.
The matching figures for `CC12SSC3(C(=O)N1c1ccccc1)N(C2=O)c1ccccc1C3(C)C` (stereo unspecified): 1.69, -0.1127 and 0.2892.
For `CCCN1C(=O)C23SSC1(C)C(=O)N2c1ccccc1C3(C)C` (stereo unspecified), in that order: 1.06, -0.0817 and 0.2717.
In the case of `CC12SSC3(C(=O)N1Cc1ccccc1)N(C2=O)c1ccccc1C3(C)C` (stereo unspecified), in data set [1], the log(I50×10^5) was determined as 0.574. In data set [2], the “log k'” value was 0.0994. In data set [3], this compound registered a Rm of 0.3514.

The record behind these values is ChEMBL document CHEMBL3272237, “Gliotoxin analogues as inhibitors of reverse transcriptase. 1. Effect of lipophilicity” (J Med Chem, 1978).
